Data set [1] deals with 3T3-L1. Put plainly: Cytotoxicity against mouse 3T3L1 cells assessed as reduction in cell viability at 10 ng/ml after 6 hrs by alamar blue assay. Format: cell-based. Conditions: 3t3-l1, 6 h. Background: Alamar Blue is a resazurin reagent that responds to reducing activity.
The target in data set [2] is T1, Prostaglandin E synthase (Mus musculus) (UniProt Q9JM51).
T1 sequence (whole entry): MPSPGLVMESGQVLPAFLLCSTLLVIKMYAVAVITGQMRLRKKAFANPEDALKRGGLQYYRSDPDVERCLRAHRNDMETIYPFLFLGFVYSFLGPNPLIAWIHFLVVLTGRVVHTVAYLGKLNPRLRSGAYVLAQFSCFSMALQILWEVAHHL
The data set can be described thus: (§1) Inhibition of mPGES1 in mouse 3T3L1 cells assessed as reduction in PGE2 production after 1 hr by ELISA. The class given is cell-based. A digest of the protocol:
(§2)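 3T3 cells were treated at four doses and secreted PGE2 was measured by ELISA. IC50 was obtained by four-parameter logistic fit.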
A general note: An ELISA detects its analyte on a solid surface through an enzyme-linked reagent.

Data set [3] deals with T2, Prostaglandin E synthase (Mus musculus, UniProt Q9JM51).
T2 sequence (Q9JM51 whole entry): T1 sequence (whole entry)
The description is as §1. Format: cell-based. In a few lines:
as §2

Data set [4] addresses T1, Prostaglandin E synthase (Mus musculus). The data set can be described thus: Inhibition of mPGES1 in mouse 3T3L1 cells assessed as reduction in PGE2 production at 1 to 10 ng/ml after 1 hr by ELISA. The class given is cell-based. In a few lines:
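3T3 cells were treated with compound at 1 and 10 ng/ml. Culture media were collected and secreted PGE2 was measured by ELISA.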

The species named for data set [5] is Homo sapiens. The data set can be described thus: Inhibition of TNFalpha-induced NFkappaB activation (unknown origin) expressed in mouse 3T3L1 cells at 10 ng/µl by luciferase reporter gene assay. A general note: Reporter assays use an easily measured gene product as a stand-in for the process of interest.
The target in data set [6] is T1, Prostaglandin E synthase (Mus musculus). The data set can be described thus: Inhibition of mPGES1 in mouse 3T3L1 cells assessed as reduction in PGE2 production at 10 ng/ml after 1 hr by ELISA relative to control; values are per cent of control.

Structures are written as SMILES. The source made the active and inactive calls. The calls are words filed in the database; no cut-off is given here.

In general, IC50 refers to the concentration needed to halve the response being measured. Turning to `COc1ccc(C/C=C/Cc2ccc(OC)cc2)cc1`, the Activity result in data set [1] was “Non-Toxic”. For the same compound, the inhibition entry in data set [2] is “Dose-dependent effect”. Further, in data set [3], the IC50 amounted to 12 µM.

With `COc1ccc(C/C=C/CCCCc2ccccc2O)cc1`, in data set [4], the inhibition entry is “Active”. Besides, the inhibition result in data set [5] was “inactive”.

Regarding `COc1ccc(CCCCCCCc2ccccc2O)cc1`, the inhibition result in data set [4] is “inactive”.

`COc1cc(/C=C/C(=O)CC(=O)/C=C/c2ccc(O)c(OC)c2)ccc1O`: the inhibition entry in data set [5] was “Active”.

With `COc1ccc(CCCCCCCc2ccccc2O)cc1OC`, the Activity result in data set [1] was “Non-Toxic”. Also, the inhibition entry in data set [2] was “Dose-dependent effect”. Besides, the IC50 in data set [3] was determined as 17 µM. The inhibition entry in data set [5] was “inactive”.

Consider `COc1ccc(C/C=C/CCCCc2ccc(O)cc2)cc1OC`, for which the Activity entry in data set [1] is “Non-Toxic”. Further, in data set [2], the inhibition result is “Dose-dependent effect”. The IC50 in data set [3] is 1.7 µM.

With `COc1ccc(CCCCCCCc2ccc(O)cc2)cc1`, in data set [5], the inhibition entry is “inactive”.

Regarding `COc1ccc(C/C=C/CCCCc2ccccc2O)cc1OC`, the inhibition entry in data set [5] was “inactive”.

As to `COc1ccc(CCCCc2ccc(OC)cc2)cc1`, the inhibition entry in data set [2] was “Dose-dependent effect”. Further, in data set [5], the inhibition entry was “inactive”.

As a reminder, the residual activity is what remains of the control signal, in per cent. `COc1ccc(CCCCCCCc2ccc(O)cc2)cc1OC`: the Activity result in data set [1] was “Non-Toxic”. In addition, in data set [2], the inhibition result was “Dose-dependent effect”. Further, the IC50 in data set [3] was 29 µM. Also, the residual activity in data set [6] worked out at 33%.

On to `COc1ccc(C/C=C/CCCCc2ccc(O)cc2)cc1`, for which the inhibition entry in data set [4] is “inactive”.

For the origin of these results see ChEMBL document CHEMBL4184113, “Synthesis and PGE2 inhibitory activity of novel diarylheptanoids” (Bioorg Med Chem Lett, 2018).
